{
  "source": "the M2OR odorant receptor database",
  "key": {"[1]": {"target": "T1, OR10H1 (Homo sapiens) (UniProt Q9Y4A9)", "T1 sequence (whole entry)": "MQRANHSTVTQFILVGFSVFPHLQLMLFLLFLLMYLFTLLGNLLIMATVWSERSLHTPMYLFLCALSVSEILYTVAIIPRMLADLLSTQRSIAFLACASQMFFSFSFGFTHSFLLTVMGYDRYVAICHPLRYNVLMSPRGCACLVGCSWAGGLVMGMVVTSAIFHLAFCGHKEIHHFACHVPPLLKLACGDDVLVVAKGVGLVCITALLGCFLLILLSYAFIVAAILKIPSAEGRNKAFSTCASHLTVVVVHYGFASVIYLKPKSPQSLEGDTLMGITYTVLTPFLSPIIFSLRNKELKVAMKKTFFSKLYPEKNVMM", "conditions": "stereoisomer not certain", "summary_of_the_method": "(§1)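 Each entry records the cell line, G-protein, co-transfected protein and tags used. Methods varied with the source, often transient luciferase assays in mammalian cell lines. A receptor–molecule pair is called responsive (active) if the original authors judged its signal statistically different from baseline and non-responsive (inactive) otherwise.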"}, "[2]": {"target": "T2, OR10J5 (Homo sapiens) (UniProt Q8NHC4)", "T2 sequence (whole entry)": "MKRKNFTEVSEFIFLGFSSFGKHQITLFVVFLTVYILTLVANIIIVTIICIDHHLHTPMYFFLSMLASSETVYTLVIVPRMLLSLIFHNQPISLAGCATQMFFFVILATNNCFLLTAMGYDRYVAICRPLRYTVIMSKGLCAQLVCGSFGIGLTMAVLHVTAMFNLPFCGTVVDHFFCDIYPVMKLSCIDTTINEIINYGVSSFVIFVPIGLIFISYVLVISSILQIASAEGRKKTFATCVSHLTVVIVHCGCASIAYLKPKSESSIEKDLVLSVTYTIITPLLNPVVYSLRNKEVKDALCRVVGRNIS", "conditions": "stereoisomer not certain", "summary_of_the_method": "as §1"}},
  "data": [
    {"smiles": "c1ccccc1", "values": [
      {"measurement": "odorant receptor agonist call", "setting": "[1]", "value": "inactive"},
      {"measurement": "odorant receptor agonist call", "setting": "[2]", "value": "inactive"}
    ]}
  ]
}
